According to ChEMBL document CHEMBL2169816, “Noncyclam tetraamines inhibit CXC chemokine receptor type 4 and target glioma-initiating cells” (J Med Chem, 2012):
Calls of active or inactive are those of the source. No cut-off for these calls is given here.

Experiments:
[1] = test system: CD44null; assay: Effect on human GBM1 cell differentiation assessed as increase in CD44null cells after 7 days by flow cytometric analysis; format: functional, cell-based
Procedure, shortened: (§1)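 Patient-derived GBM neurospheres were treated with 1 μM inhibitor for 7 days, then dissociated and blocked 15 min with 10 μg/mL human IgG. Staining was FITC anti-CD44 or IgG2b isotype, 20 min on ice in the dark, then PBS wash and propidium iodide to exclude dying cells. Flow cytometry gave CD44 null fraction and CD44 low/CD44 null ratio.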

[2] = target: T1, C-X-C chemokine receptor type 4 (Homo sapiens, UniProt P61073); details: GBM2, 0.1 uM
T1 sequence (P61073 whole entry): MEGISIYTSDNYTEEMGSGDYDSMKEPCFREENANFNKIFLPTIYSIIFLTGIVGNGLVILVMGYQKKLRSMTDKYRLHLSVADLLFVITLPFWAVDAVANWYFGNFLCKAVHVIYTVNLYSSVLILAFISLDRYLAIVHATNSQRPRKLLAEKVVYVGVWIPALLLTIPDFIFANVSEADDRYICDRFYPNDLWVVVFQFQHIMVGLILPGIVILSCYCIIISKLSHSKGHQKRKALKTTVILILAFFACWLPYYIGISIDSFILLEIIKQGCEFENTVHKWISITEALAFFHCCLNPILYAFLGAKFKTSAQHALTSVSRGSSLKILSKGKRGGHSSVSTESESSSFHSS

[3] = target: T1, C-X-C chemokine receptor type 4; details: GBM2, 1 uM
[4] = Cytotoxicity against human GBM1 assessed as cell viability after 7 days by trypan blue staining method in presence of CXCL12 relative to control; details: GBM1 cells, read-out: Activity
Procedure, shortened: (§2)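 Dissociated neurospheres (acutase, 3 min) were counted and equal numbers seeded in triplicate per condition. Cells were treated or not with CXCR4 inhibitors (1 μM), with or without CXCL12. After 7 days cells were counted and viability expressed relative to untreated control.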

[5] = (§3) Cytotoxicity against human MT4 cells expressing CXCR4 after 5 days by MTT assay; format: cell-based; details: MT4 cells expressing CXCR4
Procedure, shortened: (§4)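 MT-4 cells, infected or not with HIV-1, exposed to a range of compound concentrations and left to proliferate for 5 days. Viable cells were counted by MTT colorimetric read-out. EC50 comes from protection against virus-induced cytopathic effect and CC50 from viability of uninfected cells.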

[6] = test system: Mus musculus; assay: (§5) Toxicity in iv dosed Hsd:ICR(CD-1) mouse measured up to 14 days; format: organism-based; details: in vivo, 336 h
Procedure, shortened: (§6)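 Single iv tail-vein injection in physiological saline (0.9% NaCl) to Hsd:ICR (CD-1) mice; groups of 4 (2 male, 2 female) at doses of 1, 2, 3, 3.5 and 4 mg/kg. Viability/mortality and clinical signs checked during first 30 min and at ~1, 2, 3, 5 h on day 1, then through days 2–15; 14-day observation; body weights recorded; necropsy of all animals.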

[7] = as §5; format: organism-based; details: Hsd:ICR(CD-1), in vivo; procedure, shortened: as §6
[8] = target: T1, C-X-C chemokine receptor type 4; assay: Antagonist activity at human recombinant CXCR4 expressed in CHO cells assessed as inhibition of SDF1a-induced electrical impedance by dielectric spectroscopic analysis; format: functional, cell-based
Procedure, shortened: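 CHO cells expressing recombinant human CXCR4. Antagonist mode: SDF-1a stimulant at 1 nM. Cellular impedance was read by cellular dielectric spectroscopy after incubation at 28 °C. Reference antagonist MIP-II was included. IC50 and KB were derived from concentration–response curves.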

[9] = test system: Human immunodeficiency virus 1; assay: Antiviral activity against HIV1 infected in MT4 cells expressing CXCR4 assessed as inhibition of virus-induced cytopathic effect after 5 days; format: functional, organism-based; procedure, shortened: as §4
[10] = target: hERG (KCNH2) (Homo sapiens, UniProt Q12809); assay: Inhibition of human ERG expressed in CHOK1 cells at 10 uM after 5 mins by whole-cell patch clamp assay; format: cell-based; details: CHO-K1 cells expressing human ERG
Chain of hERG (KCNH2) (Q12809 whole entry): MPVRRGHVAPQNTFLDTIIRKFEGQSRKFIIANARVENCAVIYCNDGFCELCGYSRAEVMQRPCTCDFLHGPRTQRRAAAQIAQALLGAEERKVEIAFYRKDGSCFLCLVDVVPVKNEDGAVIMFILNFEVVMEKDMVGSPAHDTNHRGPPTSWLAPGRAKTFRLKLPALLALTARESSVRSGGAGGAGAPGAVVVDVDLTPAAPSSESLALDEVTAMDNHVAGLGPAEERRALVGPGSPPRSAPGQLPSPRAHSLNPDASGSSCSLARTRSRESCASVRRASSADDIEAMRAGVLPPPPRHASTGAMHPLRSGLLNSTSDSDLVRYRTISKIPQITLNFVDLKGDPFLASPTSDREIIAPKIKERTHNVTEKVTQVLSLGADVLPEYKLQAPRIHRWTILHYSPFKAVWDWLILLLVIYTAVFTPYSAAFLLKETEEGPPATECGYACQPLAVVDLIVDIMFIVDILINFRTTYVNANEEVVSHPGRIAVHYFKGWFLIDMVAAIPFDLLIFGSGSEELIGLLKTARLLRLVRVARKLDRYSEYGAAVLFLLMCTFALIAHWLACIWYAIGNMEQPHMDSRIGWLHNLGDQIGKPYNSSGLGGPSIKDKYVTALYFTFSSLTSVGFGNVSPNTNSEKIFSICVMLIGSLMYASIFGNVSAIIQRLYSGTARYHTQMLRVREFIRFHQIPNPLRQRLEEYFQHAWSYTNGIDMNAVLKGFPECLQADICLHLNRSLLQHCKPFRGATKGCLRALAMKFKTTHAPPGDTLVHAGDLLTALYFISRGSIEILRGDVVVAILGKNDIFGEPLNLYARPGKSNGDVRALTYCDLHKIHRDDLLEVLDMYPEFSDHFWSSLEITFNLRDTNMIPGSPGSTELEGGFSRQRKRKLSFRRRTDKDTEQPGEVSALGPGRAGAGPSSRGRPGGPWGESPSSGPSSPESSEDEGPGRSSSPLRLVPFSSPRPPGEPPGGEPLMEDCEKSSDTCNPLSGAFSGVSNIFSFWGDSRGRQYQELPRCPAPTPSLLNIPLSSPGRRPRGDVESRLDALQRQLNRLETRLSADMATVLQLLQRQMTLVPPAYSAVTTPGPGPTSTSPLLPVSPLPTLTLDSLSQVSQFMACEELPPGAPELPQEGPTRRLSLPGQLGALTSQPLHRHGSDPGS
Procedure, shortened: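 hERG-expressing CHO-K1 cells were tested by automated whole-cell patch-clamp, measuring inhibition of tail current. Compound was applied cumulatively at 0.1, 1 and 10 μM, 5 min each at room temperature. E-4031 served as reference.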

[11] = Cytotoxicity against human GBM1 assessed as cell viability after 7 days by trypan blue staining method relative to control; details: GBM1 cells, read-out: Activity; procedure, shortened: as §2
[12] = target: T1, C-X-C chemokine receptor type 4; details: GBM2, 0.1 uM; remark: listed apart in the source
[13] = test system: CD44null; assay: Effect on human GBM2 cell differentiation assessed as increase in CD44null cells after 7 days by flow cytometric analysis; format: functional, cell-based; procedure, shortened: as §1
[14] = target: T1, C-X-C chemokine receptor type 4; details: GBM2, 1 uM; remark: listed apart in the source
[15] = test system: Mus musculus; assay: Toxicity in Hsd:ICR(CD-1) mouse assessed as mortality at 2 mg/kg, iv after 1 min; format: organism-based; set-up: dose 2 mg/kg, route intravenous; details: in vivo; procedure, shortened: as §6
[16] = target: T1, C-X-C chemokine receptor type 4; details: GBM2, 1 uM; remark: listed apart in the source
[17] = target: Voltage-gated inwardly rectifying potassium channel KCNH2 (Homo sapiens, UniProt Q12809); assay: Inhibition of human ERG expressed in CHOK1 cells after 5 mins by whole-cell patch clamp assay; format: cell-based, CHO-K1
Chain of Voltage-gated inwardly rectifying potassium channel KCNH2 (Q12809 whole entry): as above

[18] = test system: Mus musculus; assay: Toxicity in Hsd:ICR(CD-1) mouse assessed as mortality at 2.5 mg/kg, iv after 1 min; format: organism-based; set-up: dose 2.5 mg/kg, route intravenous; details: in vivo
[19] = test system: MT4; assay: as §3; format: cell-based; details: mt4, 120 h, 120 h; procedure, shortened: as §4
[20] = test system: GBM1; assay: Effect on human GBM1 cell differentiation xenografted in NOD-SCID mouse assessed as decrease in tumor number incubated for 7 days prior to xenografting measured after 40 days by MRI scanning analysis relative to control; format: functional, cell-based
Procedure, shortened: (§7)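 GBM1 neurospheres were pretreated in culture for 7 days, then dissociated, counted and checked for viability by trypan blue. 100.000 live cells were stereotactically injected into the right corpus striatum of 9-week-old NOD-SCID mice. At 40 days, contrast MRI (gadolinium-DTPA 0.25 mmol/kg ip) covered the whole brain and tumor volume was quantified.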

[21] = test system: GBM1; assay: Effect on human GBM1 cell differentiation xenografted in NOD-SCID mouse assessed as decrease in tumor size incubated for 7 days prior to xenografting measured after 40 days by MRI scanning analysis relative to control; format: functional, cell-based; procedure, shortened: as §7
[22] = target: T1, C-X-C chemokine receptor type 4; details: GBM2, 1 uM; remark: listed apart in the source
[23] = test system: Mus musculus; assay: Toxicity in Hsd:ICR(CD-1) mouse assessed as mortality at 3 mg/kg, iv after 1 min; format: organism-based; set-up: dose 3 mg/kg, route intravenous; details: in vivo; procedure, shortened: as §6
[24] = target: T1, C-X-C chemokine receptor type 4; details: GBM2, 1 uM; remark: listed apart in the source
[25] = target: T1, C-X-C chemokine receptor type 4; details: GBM2, 1 uM; remark: listed apart in the source
[26] = target: T1, C-X-C chemokine receptor type 4; details: GBM2, 0.1 uM; remark: listed apart in the source
[27] = Human immunodeficiency virus 1, MT4, 120 h

Structure (SMILES)	Activity [1]	inhibition [2]	viability at 168 h [4] [%]	CC50 at 120 h [5] [nM]	MLC [6] [mg/kg]	MTD at 336 h [7] [mg/kg]	IC50 [8] [nM]	EC50 [9, 27] [nM]	viability at 168 h [11] [%]	inhibition [12]	Activity [13]	inhibition [14]	inhibition [16]	other results
C[C@H]1CCCCN1CCCNCc1ccc(CNCCCN2CCCC[C@@H]2C)cc1.Cl	Active	inactive	> 80	> 44000	2	1.5	1100	137	> 80	inactive	Active	inactive	inactive	inhibition [3]: Active; inhibition at 5 min, 10 µM [10]: < 25%; Activity [15]: Toxic
C[C@@H]1CCCCN1CCCNCc1ccc(CNCCCN2CCCC[C@H]2C)cc1.Cl			> 80	> 44000			350	125	> 80					IC50 [17]: > 100000 nM; Activity [18]: Toxic
CC1CCCCN1CCCNCc1ccc(CNCCCN2CCCCC2C)cc1 (mixture of isomers; 1)														CC50 [19]: > 25 µg/mL; EC50 ([9]; mt4): 19 nM
CC1CCCCN1CCCNCc1ccc(CNCCCN2CCCCC2C)cc1 (mixture of isomers; 11) [listing 1 of 2 here]	Active										Active			Activity [20]: Active; Activity [21]: Active
CC1CCCCN1CCCNCc1ccc(CNCCCN2CCCCC2C)cc1 (mixture of isomers; 11) [listing 2 of 2 here]														CC50 ([19]; read-out: CC50): > 44000 nM; EC50 ([9]; mt4): 130 nM
C[C@@H]1CCCCN1CCCNCc1ccc(CNCCCN2CCCC[C@H]2C)cc1 [listing 1 of 2 here]					2.5	2								
C[C@@H]1CCCCN1CCCNCc1ccc(CNCCCN2CCCC[C@H]2C)cc1 [listing 2 of 2 here]	Active	inactive								inactive	Active	inactive	inactive	
C[C@@H]1CCCCN1CCCNCc1ccc(CNCCCN2CCCC[C@@H]2C)cc1.Cl (mixture of isomers)	Active	inactive	> 80	26000	3	2.5	790	139	> 80	inactive	Active	Active	Active	inhibition [22]: Active; Activity [23]: Toxic; inhibition [24]: inactive; IC50 [17]: > 100000 nM; inhibition [25]: Active; inhibition [26]: inactive
